Assay [1] deals with Meloidogyne incognita. The assay is described as follows: Nematicidal activity against second-stage juveniles of Meloidogyne incognita (root-knot nematode) after 1 day by inverted microscopic analysis. Type of assay: functional, organism-based. Particulars: 24 h. A digest of the protocol: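 Stocks in methanol, diluted with water/Tween; double-strength solutions mixed 1:1 with 25 J2 per well (methanol ≤1% final), covered, dark, 28 °C, 1 day. Controls: water and water/Tween 0.2%. Paralysis corrected for water-control mortality; five replicates, experiment run twice; EC50 from log-logistic nonlinear regression.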

Assay [2] concerns Meloidogyne incognita. The assay is described as follows: Nematicidal activity against second-stage juveniles of Meloidogyne incognita (root-knot nematode) after 1 hr by inverted microscopic analysis. Type of assay: functional. In short, it runs like this: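 J2 motility assay: methanol stocks diluted in water/Tween, mixed 1:1 with 25 J2 per well (methanol ≤1% final), kept covered in dark at 28 °C; paralysis scored at 1 h over a concentration range to give EC100. Water and water/Tween 0.2% controls; five replicates, repeated twice.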

For assay [3], the system named is Meloidogyne incognita. Briefly: Nematicidal activity against second-stage juveniles of Meloidogyne incognita (root-knot nematode) assessed as microscopic fracture on cuticle at […] by scanning electron microscopic analysis. Format: functional, organism-based. In short, it runs like this:
(§1)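 J2 juveniles were exposed to the aldehyde, with untreated J2 as negative controls. They were postfixed in 1% osmium tetroxide in 0.1 M cacodylate buffer for 1 h, washed in distilled water, and frozen in slush nitrogen. They were then freeze-dried under vacuum overnight (−70 °C rising to room temperature), sputter-coated with 10 nm gold and imaged by secondary-electron SEM at 15 kV.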

The subject of assay [4] is Meloidogyne incognita. The assay is described as follows: Nematicidal activity against second-stage juveniles of Meloidogyne incognita (root-knot nematode) assessed as smooth/stretched cuticle at […] by scanning electron microscopic analysis. Type of assay: functional, organism-based. A digest of the protocol: as §1
Assay [5] deals with Meloidogyne incognita. The assay is described as follows: Nematicidal activity against second-stage juveniles of Meloidogyne incognita (root-knot nematode) assessed as macroscopic fracture on cuticle at […] by scanning electron microscopic analysis. Type of assay: functional, organism-based. A digest of the protocol:
as §1

Assay [6] deals with T1, Collagen (Meloidogyne javanica) (UniProt O01945).
T1 sequence (whole entry): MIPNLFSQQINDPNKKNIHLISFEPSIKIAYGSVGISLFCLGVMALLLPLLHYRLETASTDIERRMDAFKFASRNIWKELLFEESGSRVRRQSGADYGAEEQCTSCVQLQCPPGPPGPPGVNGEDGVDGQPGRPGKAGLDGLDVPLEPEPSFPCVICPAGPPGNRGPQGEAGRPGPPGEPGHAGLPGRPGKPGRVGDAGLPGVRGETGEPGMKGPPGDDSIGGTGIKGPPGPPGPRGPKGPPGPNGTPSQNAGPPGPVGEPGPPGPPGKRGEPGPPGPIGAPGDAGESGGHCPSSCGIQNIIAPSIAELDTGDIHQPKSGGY
Briefly: Covalent binding to Meloidogyne javanica (root-knot nematode) collagen 3 assessed as compound-protein adduct formation at 1 mM by HPLC-ESI-MS analysis. In short, it runs like this: (§2)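 Aldehyde (final 1, 5 or 15 mM) incubated with probe peptide (0.5 mM) in 100 mM Tris-HCl pH 7.4, 25 °C, dark, 24 h, duplicate; stopped with TFA (0.1% final). Diluted in 0.1% TFA, analysed by HPLC-ESI-MS (C18, TFA water/acetonitrile gradient). Adducts quantified label-free as relative XIC peak area of each derivative versus sum of all derivatives; peptide-only control.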

For assay [7], the target named is T1, Collagen (Meloidogyne javanica). Briefly: Covalent binding to Meloidogyne javanica (root-knot nematode) collagen 3 assessed as compound-protein adduct formation at 5 mM by HPLC-ESI-MS analysis. A digest of the protocol: as §2
Assay [8] shares this target. The assay is described as follows: Covalent binding to Meloidogyne javanica (root-knot nematode) collagen 3 assessed as compound-protein adduct formation at 15 mM by HPLC-ESI-MS analysis. In short, it runs like this: as §2

≈ marks a conversion by molar mass, not a printed value. Calls of active or inactive are those of the source. The calls are words filed in the database; no cut-off is given here.

Regarding `CCc1ccc(O)c(C=O)c1`, the midpoint of the response in the assay with Meloidogyne incognita [1], the EC50, lay at 53 µg/mL (≈ 353 µM). In the assay with Meloidogyne incognita [2], this molecule registered an EC100 above 100 mg/L.

In the case of `CCCCCCCCCCCCCCCc1ccc(C=O)c(O)c1`, the EC50 in the assay with Meloidogyne incognita [1] was above 1000 µg/mL. In addition, the EC100 in the assay with Meloidogyne incognita [2] is recorded as above 1000 mg/L.

Consider `CCCCC/C=C/C=C/C=O`, for which, in the assay on Meloidogyne incognita [3], the result was inactive. The molecule further showed an EC50 in the assay with Meloidogyne incognita [1] of 12 µg/mL (≈ 78.8 µM). Further, the result in the assay on Meloidogyne incognita [4] and in the assay on Meloidogyne incognita [5] was Active. The EC100 in the assay on Meloidogyne incognita [2] was above 20 mg/L.

As to `COc1ccccc1C=O` [2-METHOXYBENZALDEHYDE], in the assay on Meloidogyne incognita [1], the EC50 is above 1000 µg/mL. The Activity is 74% in assay [6] and 77% in assay [7]. The molecule further registered an EC100 in the assay with Meloidogyne incognita [2] above 1000 mg/L.

In the assay on Meloidogyne incognita [1], `O=Cc1ccc2ccccc2c1` [2-NAPHTHALDEHYDE] came in with an EC50 of 13 µg/mL (≈ 83.2 µM). In the assay on Meloidogyne incognita [2], this molecule showed an EC100 above 75 mg/L.

As for `O=Cc1ccccc1[N+](=O)[O-]` [2-NITROBENZALDEHYDE], a half-maximal response in the assay on Meloidogyne incognita [1] (EC50) required 120 µg/mL (≈ 794 µM). The molecule further registered an EC100 in the assay on Meloidogyne incognita [2] above 200 mg/L.

Molecule `COc1ccc(C=O)cc1OC` [3,4-DIMETHOXYBENZALDEHYDE] returned an EC50 in the assay on Meloidogyne incognita [1] above 1000 µg/mL. For the same molecule, the figures for the Activity in assay [6] and in assay [7] were 65% and 70%, respectively. In addition, in the assay on Meloidogyne incognita [2], the EC100 is above 1000 mg/L.

In the assay on Meloidogyne incognita [1], `CC(=O)c1ccc2c(c1)OCO2` [3,4-METHYLENDIOXY ACETOPHENONE] had an EC50 above 500 µg/mL. For the same molecule, in the assay on Meloidogyne incognita [2], the EC100 is on record as above 500 mg/L.

Regarding `O=Cc1cccc(C(=O)O)c1` [3-FORMYLBENZOIC ACID], the EC50 in the assay on Meloidogyne incognita [1] was above 1000 µg/mL. In the assay on Meloidogyne incognita [2], this molecule gave an EC100 above 1000 mg/L.

The molecule `O=Cc1cccc(O)c1` [3-HYDROXYBENZALDEHYDE] displayed an EC50 in the assay with Meloidogyne incognita [1] of 31 µg/mL (≈ 254 µM). In the assay on Meloidogyne incognita [2], the EC100 was above 250 mg/L.

`O=Cc1ccc(O)cc1` [4-HYDROXYBENZALDEHYDE] returned an EC50 with Meloidogyne incognita [1] of 75 µg/mL (≈ 614 µM). For the same molecule, the EC100 in the assay on Meloidogyne incognita [2] is given as 500 mg/L.

As for `O=Cc1ccccc1` [BENZALDEHYDE], the EC50 with Meloidogyne incognita [1] is above 250 µg/mL. The figures for the Activity in assay [6], in assay [7] and in assay [8] were 0%, 0% and 6%, respectively. This molecule yielded an EC100 in the assay on Meloidogyne incognita [2] above 100 mg/L.

In the assay on Meloidogyne incognita [1], `Oc1ccccc1O` [CATECHOL] gave an EC50 above 500 µg/mL. This molecule also had an EC100 in the assay on Meloidogyne incognita [2] above 500 mg/L.

`O=C(O)/C=C/c1ccccc1` [CINNAMIC ACID]: the EC50 with Meloidogyne incognita [1] was above 250 µg/mL. In the assay on Meloidogyne incognita [2], the EC100 is listed as above 250 mg/L.

For `O=C/C=C\c1ccccc1` [CINNAMIC ALDEHYDE], the EC50 in the assay on Meloidogyne incognita [1] is 12 µg/mL (≈ 90.8 µM). In the assay on Meloidogyne incognita [2], this molecule came in with an EC100 above 250 mg/L.

Regarding `CC(C)=CCC/C(C)=C/C=O` [CITRAL], the EC50 in the assay with Meloidogyne incognita [1] worked out at 72 µg/mL (≈ 473 µM). In the assay with Meloidogyne incognita [2], this molecule had an EC100 above 250 mg/L.

For `CCOP(=O)(SC(C)CC)N1CCSC1=O` (configuration not stated) [FOSTHIAZATE], the EC100 in the assay with Meloidogyne incognita [2] is 3 mg/L.

In turn, `O=Cc1ccco1` [FURFURAL] registered an EC50 in the assay on Meloidogyne incognita [1] of 8 µg/mL (≈ 83.3 µM). In the assay on Meloidogyne incognita [2], this molecule showed an EC100 of 11 mg/L.

As to `O=Cc1ccccc1O[C@@H]1O[C@H](CO)[C@@H](O)[C@H](O)[C@H]1O` [HELICIN], the EC50 with Meloidogyne incognita [1] is above 250 µg/mL. The EC100 in the assay on Meloidogyne incognita [2] is above 250 mg/L.

Regarding `O=Cc1cccc(C=O)c1` [ISOPHTHALIC DICARBOXALDEHYDE], the response in the assay on Meloidogyne incognita [1] was half-maximal at 15 µg/mL (≈ 112 µM) (EC50). The Activity in assay [6] was found to be 1%; in assay [7] it was 0%; in assay [8], 0%. In the assay with Meloidogyne incognita [2], this molecule had an EC100 above 100 mg/L.

Molecule `c1ccc([C@H]2CN3CCSC3=N2)cc1` [LEVAMISOLE] yielded an EC50 in the assay with Meloidogyne incognita [1] of 4 µg/mL (≈ 19.6 µM). This molecule also returned an EC100 in the assay with Meloidogyne incognita [2] above 20 mg/L.

Molecule `COC(=O)c1ccccc1O` [METHYL SALICYLATE] registered an EC50 with Meloidogyne incognita [1] above 1000 µg/mL. Further, the EC100 in the assay on Meloidogyne incognita [2] is above 1000 mg/L.

Molecule `O=Cc1ccccc1C=O` [ORTHO-PHTHALALDEHYDE] displayed an EC50 in the assay on Meloidogyne incognita [1] of 11 µg/mL (≈ 82 µM). The molecule further had an EC100 with Meloidogyne incognita [2] above 50 mg/L.

`C[C@@H]1O[C@@H](O[C@H]2C[C@@H](O)[C@]3(CO)[C@H]4[C@H](O)C[C@]5(C)[C@@H](C6=CC(=O)OC6)CC[C@]5(O)[C@@H]4CC[C@]3(O)C2)[C@H](O)[C@H](O)[C@H]1O` [OUABAIN]: in the assay with Meloidogyne incognita [1], the EC50 is above 1000 µg/mL. The same molecule returned an EC100 in the assay on Meloidogyne incognita [2] above 1000 mg/L.

For `O=CCc1ccccc1` [PHENYLACETALDEHYDE], in the assay with Meloidogyne incognita [1], the midpoint of the response, the EC50, lay at 167 µg/mL (≈ 1390 µM). The EC100 in the assay with Meloidogyne incognita [2] worked out at 1000 mg/L.

Regarding `O=Cc1ccc2c(c1)OCO2` [PIPERONAL], the EC50 in the assay on Meloidogyne incognita [1] came to 44 µg/mL (≈ 293 µM). Further, the values for the Activity in assay [6] and in assay [7] were 5% and 30%, respectively. In the assay on Meloidogyne incognita [2], the EC100 is above 100 mg/L.

The molecule `O=Cc1ccc(O)c(O)c1` [PROTOCATECHUALDEHYDE] returned an EC50 in the assay with Meloidogyne incognita [1] above 1000 µg/mL. The Activity worked out at 72% in assay [6], 89% in assay [7] and 73% in assay [8]. Besides, in the assay on Meloidogyne incognita [2], the EC100 is above 1000 mg/L.

As for `Cn1c2cccc(=O)c-2nc2ccccc21` [PYOCYANIN], the EC50 with Meloidogyne incognita [1] is 72 µg/mL (≈ 342 µM). In the assay with Meloidogyne incognita [2], this molecule returned an EC100 above 250 mg/L.

In the case of `O=Cc1ccccc1O` [SALICYLADEHYDE], in the assay with Meloidogyne incognita [3], the outcome was inactive. The same molecule yielded an EC50 with Meloidogyne incognita [1] of 11 µg/mL (≈ 90.1 µM). Also, the Activity is 61% in assay [6] and 57% in assay [7]. For the same molecule, the outcome in the assay with Meloidogyne incognita [4] and in the assay with Meloidogyne incognita [5] was Active. The molecule further yielded an EC100 with Meloidogyne incognita [2] above 25 mg/L.

`COc1cc(C=O)ccc1O` [VANILLIN]: in the assay with Meloidogyne incognita [1], the EC50 was above 1000 µg/mL. The same molecule gave an EC100 with Meloidogyne incognita [2] above 1000 mg/L.

A word on the EC50: it is the concentration at which the effect is half-maximal. Read a low EC50 as a more potent agent.

These data come from ChEMBL document CHEMBL3045766, “Potent nematicidal activity of phthalaldehyde, salicylaldehyde, and cinnamic aldehyde against Meloidogyne incognita” (J Agric Food Chem, 2013).
